This is a sample that favours compounds with a hit; in the whole collection about 4.9% have one here.
NF-kB expr up – raises NF-kB expression in human neuronal cells | NF-kB reporter expression; stronger effect = higher value | fold change at 12.5 µM | 1.6% of 190,000 active | AID 1239; in the data active = fold change above about 3.3
STAT1 activator – activators of IFN-gamma induced STAT1 signaling; NIH 3T3 STAT1-luciferase reporter, luminescence; 100% = IFN-gamma alone, no compound; activation (% of control), % at 5.5 µM; AID 932; 2.6% of 200,000 active;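 active = activation above the screen-wide mean activation plus 3 SD, cut at about 130% in these data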;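 note: raw ratio to IFN-gamma control signal so 100% means no change and 0% no light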
APP 5'UTR act – activates APP 5'UTR luciferase reporter; SH-SY5Y APP 5'UTR luciferase reporter, luminescence; zero percent = DMSO vehicle wells; activation, % at 2 µM; 1% of 190,000 active;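 active = activation above a set limit, based on mean plus 3 SD of controls, cut at about 140% in these data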
STAT1 inh – inhibitors of IFN-gamma induced STAT1 signaling; inhibition, % at 5.5 µM; NIH 3T3 STAT1-luciferase reporter, luminescence; 0.35% of 200,000 active; AID 920;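 active = inhibition above a set limit, the mean inhibition across all tested compounds plus 3 SD, cut at about 34% in these data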;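 note: 0% = IFN-gamma with DMSO and 100% = IFN-gamma with 300 µM nifuroxazide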
STAT3 activator – STAT3 signaling activation; U3A cells, IL-6 STAT3-luciferase reporter, luminescence; 100% = signal with IL-6 EC80 alone; activation (% of control), % at 5.6 µM; 0.91% of 190,000 active; AID 871;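 active = activation above the screen-wide mean of compound activation plus 3 SD, cut at about 130% in these data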;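 note: 0% = background luminescence of wells with medium and substrate only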
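Material: STAT3-luciferase reporter U3A cells. Controls: IL-6-treated wells, 100% activation. Read-out: % activation versus median of IL-6-stimulated wells. Probe or stimulus: IL-6 stimulus at 33 ng/mL final. Timing: compound 1 h, then IL-6 6 h at 37 °C. Signal: reporter luminescence signal.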
STAT3 inh – reduces IL-6 driven STAT3 reporter signal; U3A cells, IL-6 STAT3-luciferase reporter, luminescence; host cell line lacks STAT1; 0.89% of 190,000 active; inhibition, % at 5.5 µM;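 active = inhibition above the mean inhibition across all screened compounds plus 3 SD, cut at about 44% in these data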;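 note: 0% = DMSO only wells and 100% = 100 µM nifuroxazide control wells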
Starred values were filed as active, the others as inactive; x = no result given.

SMILES	NF-kB expr up	STAT1 activator	APP 5'UTR act	STAT1 inh	STAT3 activator	STAT3 inh
O=C(COc1ccc(Cc2ccccc2)cc1)c1ccc(F)cc1	0.97	96	27	4	98	3
Cc1ccc(N2NC(C)(c3cccs3)NC2=S)cc1 (stereo not given)	3.3*	118	53	-20	94	7
CCN1C(=O)/C(=C\c2ccc(-c3ccc([N+](=O)[O-])cc3OC)o2)SC1=Nc1cccc(C(=O)O)c1	0.97	96	-3	1	102	2
COCC(=O)n1nc(-c2ccccc2)nc1NCc1ccccc1	1.1	137*	47	-40	104	-5
O=C(CC(SCCO)c1ccc2c(c1)OCO2)c1cccs1 (stereo not given)	3.2	132*	69	-34	108	-3
CCOc1ccc(S(=O)(=O)NCc2ccc(OC)cc2)c2cccnc12	1.3	106	-5	-7	104	0
CC1(C)CC(=O)C(C=NCC2CCN(C(=S)Nc3cccc(Cl)c3)CC2)=C(O)C1	1.1	101	-2	-3	100	5
O=C(Cn1cnc2ccccc2c1=O)c1ccc(Br)cc1	2.9	144*	37	-51	89	18
S=C1NCCOCCOCCOCCOCCNC(=S)NCCOCCOCCOCCOCCN1	1.1	98	7	-2	104	-2
COc1ccc(-c2csc(N(CCc3ccccc3)C(=O)COc3ccccc3)n2)cc1	1.1	102	-3	-2	98	6
Fc1ccccc1CSCc1nc2ccccc2[nH]1	2.3	131*	18	-34	118	-18
COc1cc2c(C)nc3c(cnn3-c3ccccc3)c2cc1OC	x	144*	79	-47	101	6
O=c1cc(O)c(-c2ccccc2Cl)c(Cl)[nH]1	0.96	97	-2	3	99	6
CCCC(=O)Nc1nc(C)c(-c2csc(Nc3ccccc3C)n2)s1	0.82	101	8	-2	101	6
C/C(=N\NC(=O)CSc1ncccn1)c1ccc2c(c1)OCCO2	1.5	102	18	-4	104	-3
CSCCNC(=O)c1ccc(C(C)(C)C)cc1	5.4*	98	-5	2	99	4
CSc1nc2ccc3nc(NC(=O)c4cccs4)sc3c2s1	1.2	123	22	-25	88	16
Oc1ccc(N2CCN(c3nnnn3-c3ccccc3)CC2)cc1	1.3	99	27	2	101	-2
COc1ccccc1OCCn1c(=O)sc2ccccc21	1.3	102	20	-2	90	17
COc1ccc(-n2nc(C(=O)NCC(=O)N3CCN(c4ccccn4)CC3)c3ccccc3c2=O)cc1	1	137*	33	-41	105	-2
C(=N\Nc1ccccc1)/c1ccc(N2CCOCC2)cc1	1.4	121	106	-23	89	19
CC(=O)c1c(C)[nH]c(C(=O)OCCOc2ccccc2)c1C	2.5	53	212*	50*	31	84*
CCOC(=O)/C(N=Nc1ccc2c(c1)OCO2)=C(\C)O	1.6	137*	116	-39	103	1
COC(=O)c1sc2nc3c(cc2c1N)COC(C)(C)C3	4.2*	142*	-11	-48	98	3
Cc1[nH]c2ccccc2c1CN1CCC(Cc2ccccc2)CC1	1.1	100	-5	-2	106	4
SMILES	NF-kB expr up	STAT1 activator	APP 5'UTR act	STAT1 inh	STAT3 activator	STAT3 inh
Cc1ccc(C(=O)c2ccccc2C(=O)OCC(=O)Nc2ccc(SC(F)F)cc2)cc1	0.91	101	-23	-1	110	-12
COc1ccc2cc(CO)c(Cl)nc2c1	1.8	114	-1	-15	99	1
c1ccc(CNc2ncnc3c2cnn3-c2ccccc2)cc1	2.1	127	-18	-30	99	7
CCCCCn1c(=O)[nH]c2cc(C(=O)NCc3ccc4c(c3)OCO4)ccc2c1=O	1.1	103	0	-4	91	16
CN(C)S(=O)(=O)c1cccc(C(=O)OCC(=O)Nc2sccc2C#N)c1	1.7	113	-1	-15	134*	-40
c1ccc(C(Cc2nc(-c3cccnc3)no2)c2ccccc2)cc1	0.92	98	-7	2	95	12
CC(C)(C)c1ccc(NC(=O)Nc2ccc(OCC(=O)N3CCOCC3)cc2)cc1	5.3*	134*	117	-38	95	12
O=C(COC(=O)COc1ccccc1)NC1CCCc2ccccc21 (stereo not given)	0.96	104	5	-4	96	9
O=C(CN1C(=O)S/C(=C\C=C\c2ccccc2)C1=O)Nc1cccc(O)c1	3.4*	130*	16	-33	109	-7
Cc1nn(-c2ccccc2)c2c1C(c1c(C)[nH]c(C#N)c1C)C(C#N)=C(N)O2 (stereo not given)	1	100	4	0	134*	-37
CC(=NC1CCCCC1)C1=C(O)c2ccccc2C1=O	x	148*	132	-53	110	-4
O=C(/C=C\Nc1ccccc1Br)c1ccc2c(c1)OCO2	6*	24	148*	82*	27	87*
Cc1c(Cl)cccc1NC(CC(=O)c1ccccc1)C(=O)OCC(=O)c1cccs1 (stereo not given)	1	98	9	2	121	-23
COc1cc(OC)cc(C(=O)Nc2nc3ccccc3[nH]2)c1	1.9	131*	105	-34	99	5
N=C1SCC(=O)N1c1nc(-c2ccccc2)cs1	1.6	150*	-7	-55	98	9
O=C(CN1CCSCC1)c1c[nH]c2ccccc12	0.98	87	2	14	125	-21
Cc1ccc(C(=O)Nc2ccc3c(c2)CCC3)o1	7.8*	137*	119	-38	96	9
Cc1ccsc1C(C(=O)NC(C)(C)C)N(C(=O)c1csnn1)c1ccccc1 (stereo not given)	1.2	106	21	-7	98	9
c1ccc(-c2cn3nc4c(nc3n2)CCCC4)cc1	2.4	52	148*	53*	28	87*
O=C1CCOc2cc(OCc3ccccc3)ccc21	6.3*	134*	118	-21	85	20
O=C(COC(=O)c1ccc(F)c(S(=O)(=O)N2CCCCC2)c1)NCc1ccc(F)cc1	0.92	96	14	4	108	-9
Cc1ccc(-c2nn(-c3ccccc3)cc2C(=O)Nc2ccc(C(=O)O)cc2)cc1	1.8	130*	31	-35	110	-7
COc1c(Cl)cc(Cl)cc1/C=C/C(=O)c1ccc(NC(=O)c2cccs2)cc1	5.7*	109	-11	-10	111	-14
Cc1sc(NC(=O)c2cccs2)c(C(N)=O)c1C	2.3	140*	56	-44	116	-15
Cn1nnc2cc(C(=O)Nc3ccc(Cl)cc3)ccc21	1.5	132*	42	-37	91	15
CCc1ccc(NC(=O)C(=O)NCc2ccccn2)cc1	2.1	132*	10	-38	94	10
